Only some compounds are listed: those with a hit (about 4.5% of all), similar ones and a draw of the others.
PHOSPHO1 block = blocks human PHOSPHO1 phosphatase activity; Q8TCT1; recombinant PHOSPHO1, absorbance phosphatase assay; inhibition, % at 13.3 µM; 1.1% of 290,000 active; in the data active means inhibition above about 60%
Target sequence (Q8TCT1 whole entry, looked up): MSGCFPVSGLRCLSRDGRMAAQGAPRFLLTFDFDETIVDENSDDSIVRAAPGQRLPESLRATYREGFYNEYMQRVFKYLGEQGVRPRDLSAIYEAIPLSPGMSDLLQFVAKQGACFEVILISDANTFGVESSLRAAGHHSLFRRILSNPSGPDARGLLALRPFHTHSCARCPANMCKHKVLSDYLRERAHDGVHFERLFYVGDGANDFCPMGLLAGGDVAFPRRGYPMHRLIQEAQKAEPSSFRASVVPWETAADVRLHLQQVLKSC
RGS4 inh = inhibitors of human RGS4 | B-score at 10 µM | HEK293 M3R/RGS4 inducible, Fluo-4 calcium flux; stronger effect = higher value; triggered by carbachol at its EC20 | AID 463165 | P49798 | 0.45% of 310,000 active;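 active means B-score, a plate-corrected calcium signal, over three deviations above library mean, with baseline fluorescence within five deviations of library mean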;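 further: RGS4 expression induced by doxycycline in cells with stable M3 receptor; B-score is computed from the integrated fluorescence ratio over baseline after carbachol; higher B-score means a larger calcium signal and so more RGS4 inhibition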
MrgX1 PAM = allosterically activates human MrgX1 receptor signaling; B-score at 10 µM; MrgX1-HEK293, Fluo-4 calcium flux, FDSS; stronger effect = higher value; AID 588675; 0.63% of 310,000 active;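 active means plate-corrected calcium response at least 3 library SD above typical, normal starting fluorescence, not activating the receptor alone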;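 further: compound read alongside a low EC10 to EC30 dose of BAM8-22 agonist; peak minus trough fluorescence over baseline measured at the second addition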
Target sequence (Q96LB2 whole entry, looked up): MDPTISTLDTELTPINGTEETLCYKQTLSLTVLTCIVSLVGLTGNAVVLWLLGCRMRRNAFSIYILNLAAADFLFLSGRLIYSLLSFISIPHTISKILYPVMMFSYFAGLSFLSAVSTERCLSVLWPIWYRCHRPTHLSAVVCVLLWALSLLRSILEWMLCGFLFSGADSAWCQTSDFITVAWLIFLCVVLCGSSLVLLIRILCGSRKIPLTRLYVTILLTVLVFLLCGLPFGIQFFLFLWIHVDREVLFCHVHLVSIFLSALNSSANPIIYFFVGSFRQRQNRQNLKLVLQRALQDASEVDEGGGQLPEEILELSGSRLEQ
RGS4 act = RGS4 potentiation or activation | HEK293 M3R/inducible RGS4, carbachol calcium flux Fluo4; stronger effect = lower value | B-score at 10 µM | 0.92% of 310,000 active | AID 463111;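 active means B-score of the integrated calcium signal more than 4 SD below the library mean, with starting fluorescence not abnormally high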;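 further: negative B-score means reduced calcium response which marks RGS4 activation or potentiation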
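System – HEK293 FlpIn-TREx cells, stable M3R, doxycycline-inducible RGS4 · Reagent – ECmax carbachol challenge · Times – compound preincubation 20 min at room temperature before agonist · Technique – Fluo4 fluorescence kinetic imaging of calcium · Measure – B score of integrated Fluo4 ratio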
MrgX1 antag = blocks BAM8-22 activation of human MrgX1 receptor. MRGX1-HEK293 calcium flux, Fluo-4, BAM8-22 antagonism; stronger effect = lower value. B-score at 10 µM. 1.3% of 310,000 active;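 active means calcium-response B-score plate-corrected more than 3 library SD below zero, starting fluorescence within 5 deviations, no agonist response on first addition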;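 further: peak minus trough fluorescence over baseline after final BAM8-22 challenge near maximal dose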
MrgX1 agonist = agonists of human MrgX1 receptor. Q96LB2. MrgX1-HEK293 cells, Fluo-4 calcium fluorescence, agonist mode; stronger effect = higher value. B-score at 10 µM. 0.44% of 310,000 active;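 active means calcium response B-score plate-corrected fluorescence ratio at least 3 library SD, with starting fluorescence B-score inside 5 SD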
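Material: HEK293 cells stably expressing human MrgX1 receptor | Quantity: 15,000 cells per well | Times: Cells plated overnight, dye loaded 0.5 h 37 °C, 0.5 h room temperature | Measured by: Kinetic Fluo-4 NW fluorescence of intracellular calcium | Control set: Positive and negative controls per plate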
MrgX1 allo conf = human MrgX1 positive allosteric modulation, re-confirmation; shares compounds with MrgX1 PAM; MrgX1-HEK293, Fluo-4 calcium fluorescence, FDSS; activation (ratio percentage), % at 10 µM; 13% of 1,200 active; AID 602413;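 active means ratio at least 3 SD above the weak peptide control, stable starting fluorescence, no direct agonism earlier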;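 further: compound followed by low BAM8-22 agonist challenge near EC20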
HEK293 Ca flux = counter-screen for MrgX1 antagonists: effect in parental HEK293 cells; shares compounds with MrgX1 antag; fluorescence ratio F(max-min)/F0 at 10 µM; 2% of 4,000 active; Fluo-4 calcium fluorescence, FDSS;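 active means duplicate-averaged calcium fluorescence ratio at least three times the standard deviation of buffer wells, a nonspecific response in parental cells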
HEK293 Ca counter = counter-screen for MrgX1 allosteric activators: effect in parental HEK293 cells. parental HEK293 calcium flux, Fluo-4 fluorescence ratio; stronger effect = higher value. shares compounds with MrgX1 antag. fluorescence ratio F(max-min)/F0 at 10 µM. 0.4% of 4,000 active;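 active means calcium fluorescence ratio, averaged over duplicates, at least 3 SD of the buffer-well ratio, meaning a nonspecific response in receptor-free cells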;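 further: untransfected parental HEK293 lacking MrgX1 used as counterscreen for MrgX1 allosteric activators; fluorescence change taken during the second addition on a kinetic imager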
HEK293 Ca cntr2 = counter-screen for MrgX1 activators: effect in parental HEK293 cells | AID 624115 | 8.7% of 4,000 active | Fluo-4 calcium fluorescence (FDSS); stronger effect = higher value | shares compounds with MrgX1 antag | fluorescence ratio F(max-min)/F0 at 10 µM;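 active means calcium fluorescence ratio at least three times the spread of buffer wells, meaning a non-specific response in parental cells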
An asterisk follows results filed as active.

Screening Cc1ccc(NC(=O)c2c([N+](=O)[O-])c(C(C)(C)C)nn2C)cc1 returned PHOSPHO1 block 19.2, RGS4 inh inactive, MrgX1 PAM inactive, RGS4 act inactive, MrgX1 antag inactive and MrgX1 agonist inactive.
For CCN1C(=O)C(CC(=O)Nc2ccc(F)cc2)N(Cc2ccco2)C1=S (stereo not drawn) the results were PHOSPHO1 block 17.0, RGS4 inh inactive, MrgX1 PAM 9.25*, RGS4 act inactive, MrgX1 antag inactive, MrgX1 agonist inactive, MrgX1 allo conf inactive, HEK293 Ca flux inactive, HEK293 Ca counter inactive and HEK293 Ca cntr2 inactive.
`COc1cccc([C@@H]2CC=C(C(=O)O)[C@H](c3ccc(Cl)cc3)N2S(=O)(=O)c2ccc(C)cc2)c1` gave MrgX1 PAM inactive, MrgX1 antag inactive and MrgX1 agonist inactive.
CC(C)c1c(C(=O)N/N=C/c2ccc(C(F)(F)F)cc2)nnn1-c1nonc1N was read as PHOSPHO1 block 34.1, RGS4 inh inactive, MrgX1 PAM inactive, RGS4 act inactive, MrgX1 antag inactive and MrgX1 agonist inactive.
`O=C(NCCc1csc(-c2cccnc2)n1)c1cccc(Cl)c1` gave PHOSPHO1 block 31.6, RGS4 inh inactive, MrgX1 PAM 9.61*, RGS4 act inactive, MrgX1 antag inactive, MrgX1 agonist inactive, MrgX1 allo conf inactive, HEK293 Ca flux inactive, HEK293 Ca counter inactive and HEK293 Ca cntr2 inactive.
Screening Cc1cccc2nc3ccccc3nc12 returned PHOSPHO1 block 8.1, RGS4 inh inactive, MrgX1 PAM 9.32*, RGS4 act inactive, MrgX1 antag inactive, MrgX1 agonist inactive, MrgX1 allo conf inactive, HEK293 Ca flux inactive, HEK293 Ca counter inactive and HEK293 Ca cntr2 inactive.
Screening O=C(COc1ccc(Cl)cc1Cl)Nc1cccnc1 returned PHOSPHO1 block 1.8, RGS4 inh inactive, MrgX1 PAM 8.66*, RGS4 act inactive, MrgX1 antag inactive, MrgX1 agonist inactive, MrgX1 allo conf inactive, HEK293 Ca flux inactive, HEK293 Ca counter inactive and HEK293 Ca cntr2 inactive.
CCOC(=O)c1ccc(NC(=O)N2CCN(c3cccc(OC)c3)CC2)cc1 was read as PHOSPHO1 block 38.5, RGS4 inh inactive, MrgX1 PAM inactive, RGS4 act inactive, MrgX1 antag inactive and MrgX1 agonist inactive.
O=C(Cn1cnc2ccccc2c1=O)c1cccs1 was read as PHOSPHO1 block -9.3, RGS4 inh inactive, MrgX1 PAM inactive, RGS4 act inactive, MrgX1 antag inactive and MrgX1 agonist inactive.
CCc1cc(CNC(=O)CCc2nnc(CCCc3ccccc3)o2)on1 was read as PHOSPHO1 block 23.4, RGS4 inh inactive, MrgX1 PAM inactive, RGS4 act inactive, MrgX1 antag inactive and MrgX1 agonist inactive.
`O=C(NNC(=S)NC(=O)c1cccs1)c1ccc(O)cc1` gave PHOSPHO1 block -21.0, RGS4 inh inactive, MrgX1 PAM inactive, RGS4 act inactive, MrgX1 antag inactive and MrgX1 agonist inactive.
C=C[C@@]1(C)CC(=O)[C@]2(O)[C@@]3(C)[C@@H](O)CCC(C)(C)[C@@H]3[C@H](OC(C)=O)[C@H](O)[C@@]2(C)O1 was read as RGS4 inh inactive, MrgX1 PAM 7.72*, RGS4 act inactive, MrgX1 antag inactive, MrgX1 agonist inactive, MrgX1 allo conf inactive, HEK293 Ca flux inactive, HEK293 Ca counter inactive and HEK293 Ca cntr2 inactive.
Screening CC(C)(C)c1nnc(NS(=O)(=O)c2cc(Cl)ccc2Cl)s1 returned PHOSPHO1 block 18.9, RGS4 inh inactive, MrgX1 PAM 11.8*, RGS4 act inactive, MrgX1 antag inactive, MrgX1 agonist inactive, MrgX1 allo conf inactive, HEK293 Ca flux inactive, HEK293 Ca counter inactive and HEK293 Ca cntr2 inactive.
`CC1=CC2=NC(=O)CC(C)(C(=O)N(CC(=O)NC(C)(C)C)Cc3cccs3)N2C=C1` (stereo not drawn) gave PHOSPHO1 block -24.1, RGS4 inh inactive, MrgX1 PAM inactive, RGS4 act inactive, MrgX1 antag inactive and MrgX1 agonist inactive.
Screening Cn1ncc(Br)c1C(=O)NC12CC3CC(CC(C3)C1)C2 returned PHOSPHO1 block 9.7, RGS4 inh inactive, MrgX1 PAM 8.64*, RGS4 act inactive, MrgX1 antag inactive, MrgX1 agonist inactive, MrgX1 allo conf inactive, HEK293 Ca flux inactive, HEK293 Ca counter inactive and HEK293 Ca cntr2 inactive.
CNc1nc(C)c([N+](=O)[O-])c(Nc2ccc(OC)cc2)n1 was read as PHOSPHO1 block 13.5, RGS4 inh inactive, MrgX1 PAM inactive, RGS4 act inactive, MrgX1 antag inactive and MrgX1 agonist inactive.
`O=S(=O)(c1ccc(N2CCC(c3ccc(Cl)cc3)=N2)cc1)N(CCO)CCO` gave PHOSPHO1 block 39.5, RGS4 inh inactive, MrgX1 PAM inactive, RGS4 act inactive, MrgX1 antag inactive and MrgX1 agonist inactive.
For CCOc1ccccc1N1CCN(C(=O)Nc2cccc(Cl)c2)CC1 the results were PHOSPHO1 block 21.5, RGS4 inh inactive, MrgX1 PAM 11.1*, RGS4 act inactive, MrgX1 antag inactive, MrgX1 agonist inactive, MrgX1 allo conf inactive, HEK293 Ca flux inactive, HEK293 Ca counter inactive and HEK293 Ca cntr2 inactive.
Screening Cc1cccc(NC(=S)NC(=O)/C=C/c2ccco2)n1 returned PHOSPHO1 block 19.5, RGS4 inh inactive, MrgX1 PAM 25.1*, RGS4 act inactive, MrgX1 antag inactive, MrgX1 agonist inactive, MrgX1 allo conf 4.6%*, HEK293 Ca flux inactive, HEK293 Ca counter inactive and HEK293 Ca cntr2 inactive.
For O=C(Nc1ccc(S(=O)(=O)N2CCCCCC2)cc1)c1[nH]ncc1[N+](=O)[O-] the results were PHOSPHO1 block 27.0, RGS4 inh inactive, MrgX1 PAM inactive, RGS4 act inactive, MrgX1 antag inactive and MrgX1 agonist inactive.
